# Results of several laboratories.
# RET V804M: Proto-oncogene tyrosine-protein kinase receptor Ret (RET, Homo sapiens, UniProt P07949, V804M)
# RET: Proto-oncogene tyrosine-protein kinase receptor Ret (RET, Homo sapiens, UniProt P07949)
Structure (SMILES),target,read-out,action,technique,concentration,endpoint,value
COc1ccc(CN2C3CC2CN(c2ccc(-c4cc(OCC(C)(C)O)cn5ncc(C#N)c45)cn2)C3)cn1,RET V804M,thermal stability,,DSF,10 µM,ΔTm,6.4 °C
CCCCN(CCCC)C(=O)CN1C[C@H](c2cc(OC)c3c(c2)OCO3)[C@@H](C(=O)O)[C@@H]1CC(C)(C)CCC,"Proto-oncogene tyrosine-protein kinase receptor Ret (RET, Homo sapiens, UniProt P07949, M918T)",cell-free assay,,competition with immobilised ligand,1 µM,remaining binding,100%
Nc1ncnc2occ(-c3ccc(NC(=O)Nc4cc(C(F)(F)F)ccc4F)cc3)c12,RET V804M,cell-free assay,,,20 µM,remaining signal,0%
CCCOc1ccc(OC)c(F)c1C(=O)c1ccc(C(=O)N[C@@H]2CNC[C@H]2NC(=O)c2ccc3[nH]ncc3c2)cc1,"Proto-oncogene tyrosine-protein kinase receptor Ret (RET, Homo sapiens, UniProt P07949, V804L)",enzyme activity,inhibitor,,10 µM,remaining activity,8%
CC/C(=N\NC(=O)NCc1cccc(O)c1)c1ccc(O)c(C)c1O,"Proto-oncogene tyrosine-protein kinase receptor Ret (RET, Homo sapiens, UniProt P07949, G691S)",enzyme activity,inhibitor,,0.1 µM,inhibition,5.6%
CC(=O)c1cccc(NC(=O)Cc2csc(NC(=O)Nc3cccc(Cl)c3)n2)c1,RET,enzyme activity,inhibitor,radiometric,10 µM,remaining activity,92.6%
CO[C@]1(C(=O)N[C@@H](C)c2ccc(-n3cc(F)cn3)nc2)CC[C@H](c2nc(C)cc(Nc3cc(C)[nH]n3)n2)CC1,"Proto-oncogene tyrosine-protein kinase receptor Ret (RET, Homo sapiens, UniProt P07949, L760A)",thermal stability,,DSF,10 µM,ΔTm,11.9 °C
O=C(Nc1cccnn1)N1CC(C/C=C/c2cncc(Oc3ccc(C(F)(F)F)cn3)n2)C1,RET,cell-free assay,,competition with immobilised ligand,1 µM,remaining binding,100%
Cc1cccc(NC(=O)CNC(=O)c2ccccc2NS(=O)(=O)c2ccc3[nH]c(=O)[nH]c3c2)c1C,RET,enzyme activity,inhibitor,radiometric,0.1 µM,remaining activity,114%
CCC(=O)N[C@@H]1CC[C@H](C(=O)N(C)c2ccc(-c3nc4ccccc4o3)cc2)C1,RET V804M,cell-free assay,,competition with immobilised ligand,1 µM,remaining binding,100%
COc1ccc(NC(=O)Nc2cc(C)c3nc(NC(=O)c4ccccc4)sc3c2)c(OC)c1,RET,enzyme activity,inhibitor,radiometric,0.1 µM,remaining activity,133%
NS(=O)(=O)c1cc(NC(=O)Cc2ccccc2)ccc1Oc1cccc(Cl)c1,RET V804M,cell-free assay,,competition with immobilised ligand,1 µM,remaining binding,100%
COc1cc(NC(=O)Nc2cc(OC)c3nc(NC(=O)c4ccccc4)sc3c2)cc(OC)c1,RET,enzyme activity,inhibitor,radiometric,0.1 µM,remaining activity,112%
